Source: ChEMBL document CHEMBL3045034, “Diterpenes from Salvia broussonetii transformed roots and their insecticidal activity” (J Agric Food Chem, 2005)
≈ marks a conversion by molar mass, not a printed value. Calls of active or inactive are those of the source. The calls are words filed in the database; no cut-off is given here.

Experiments:
Spodoptera littoralis [1] = assay: Effect on weight gain in L6 larvae Spodoptera littoralis assessed as biomass compound injected orally relative to control; type: functional
Spodoptera littoralis [2] = assay: Antifeedant activity against L6 larvae Spodoptera littoralis compound injected orally relative to control; type: functional, organism-based
Spodoptera littoralis [3] = assay: Effect on ingestion in L6 larvae Spodoptera littoralis assessed as consumption compound injected orally relative to control; type: functional
[4] = tested on: Leptinotarsa decemlineata; assay: Mortality in adult Leptinotarsa decemlineata in host plant measured after 72 hr; type: functional; set-up: concentration or dose not given beside the values
How it was run: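 Test compounds in DMSO (10 µg/insect) were injected into the hemolymph of 20 adult beetles. Mortality was recorded for up to 3 days (72 h), analysed with contingency tables and corrected by Abbott's method.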

[5] = tested on: Leptinotarsa decemlineata; assay: Antifeedant activity against adult Leptinotarsa decemlineata in host plant assessed as feeding inhibition; type: functional, organism-based
How it was run: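 Choice feeding assay with adult beetles. Percent feeding inhibition was calculated. Compounds giving over 50% inhibition went on to a dose-response test, and EC50 (dose for 50% feeding reduction, µg/cm2) was derived by linear regression of % inhibition on log dose.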

[6] = Cytotoxicity in mammalian Cricetulus griseus CHO (Chinese hamster ovary) cells measured after 48 hr by MTT assay; conditions: read-out: LD50

Structure (SMILES) | Activity (Spodoptera littoralis [1]) | Activity (Spodoptera littoralis [2]) | Activity (Spodoptera littoralis [3]) | mortality [4] | EC50 [5] | CC50 at 48 h [6]
COc1c(C(C)C)cc2c(c1O)[C@@]1(C)CCCC(C)(C)[C@@H]1CC2 | 102% | inactive | 91% | 14% | 10.2 microg/cm2 | > 100 µg/mL
CC(C)c1cc2c(c(O)c1O)[C@@]1(C)CCCC(C)(C)[C@@H]1[C@@H](O)C2=O [6-ALPHA-HYDROXYDEMETHYL-CRYPTOJAPONOL] | – | inactive | – | – | – | > 100 µg/mL
CC(C)c1cc2c(c(O)c1O)[C@@]1(C)CCCC(C)(C)C1=C(O)C2=O [14-DEOXYCOLEON U] | 99% | inactive | 107% | 29% | 1.8 microg/cm2 | > 100 µg/mL
CC(C)c1cc2c(c(O)c1O)C[C@@]13CCCC(C)(C)[C@@H]1C[C@@H]2O3 [BRUSSONOL] | – | – | – | 7% | > 100 microg/cm2 | 50.6 µg/mL (≈ 160 µM)
CC(C)c1cc2c(c(O)c1O)[C@@]1(C)CCCC(C)(C)[C@@H]1CC2=O [DEMETHYLCRYPTOJAPONOL] | 105% | inactive | 103% | 43% | > 100 microg/cm2 | 36 µg/mL (≈ 114 µM)
COc1c(O)c2c(c(O)c1C(C)C)C(=O)C[C@H]1C(C)(C)CCC[C@]21C [INUROYLEANOL] | 106% | inactive | 119% | 0% | > 100 microg/cm2 | –
